Values without a mark were called inactive. Active and inactive are the calls of the source.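 How the source made its calls: active means inhibition of the enzyme-probe labelling of at least 50% at one fixed dose; inactive means inhibition below 50%.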
What follows are compounds tested against Diacylglycerol lipase-alpha (Mus musculus) (UniProt Q6WQJ1) (assay: mouse DAGLa inhibition, late-stage follow-up, selectivity assay for DAGLb inhibitor project, biochemical, gel-based competitive ABPP, recombinant, fluorescence (AID 602403)). Conditions: HEK293T membrane mouse DAGLa, at 0.4 µM, stronger effect = higher value.
Procedure, shortened: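 Test system: Membrane proteome of 293T HEK cells transiently overexpressing mouse DAGLa | Buffer or medium: DPBS | Also added: HT-01 probe, 1 µM | Schedule: Compound pre-incubation 30 min, probe labeling 30 min, both 37 °C | Detection: SDS-PAGE separation with in-gel fluorescence imaging of bands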

Chain of Diacylglycerol lipase-alpha (Mus musculus) (Q6WQJ1 whole entry, looked up): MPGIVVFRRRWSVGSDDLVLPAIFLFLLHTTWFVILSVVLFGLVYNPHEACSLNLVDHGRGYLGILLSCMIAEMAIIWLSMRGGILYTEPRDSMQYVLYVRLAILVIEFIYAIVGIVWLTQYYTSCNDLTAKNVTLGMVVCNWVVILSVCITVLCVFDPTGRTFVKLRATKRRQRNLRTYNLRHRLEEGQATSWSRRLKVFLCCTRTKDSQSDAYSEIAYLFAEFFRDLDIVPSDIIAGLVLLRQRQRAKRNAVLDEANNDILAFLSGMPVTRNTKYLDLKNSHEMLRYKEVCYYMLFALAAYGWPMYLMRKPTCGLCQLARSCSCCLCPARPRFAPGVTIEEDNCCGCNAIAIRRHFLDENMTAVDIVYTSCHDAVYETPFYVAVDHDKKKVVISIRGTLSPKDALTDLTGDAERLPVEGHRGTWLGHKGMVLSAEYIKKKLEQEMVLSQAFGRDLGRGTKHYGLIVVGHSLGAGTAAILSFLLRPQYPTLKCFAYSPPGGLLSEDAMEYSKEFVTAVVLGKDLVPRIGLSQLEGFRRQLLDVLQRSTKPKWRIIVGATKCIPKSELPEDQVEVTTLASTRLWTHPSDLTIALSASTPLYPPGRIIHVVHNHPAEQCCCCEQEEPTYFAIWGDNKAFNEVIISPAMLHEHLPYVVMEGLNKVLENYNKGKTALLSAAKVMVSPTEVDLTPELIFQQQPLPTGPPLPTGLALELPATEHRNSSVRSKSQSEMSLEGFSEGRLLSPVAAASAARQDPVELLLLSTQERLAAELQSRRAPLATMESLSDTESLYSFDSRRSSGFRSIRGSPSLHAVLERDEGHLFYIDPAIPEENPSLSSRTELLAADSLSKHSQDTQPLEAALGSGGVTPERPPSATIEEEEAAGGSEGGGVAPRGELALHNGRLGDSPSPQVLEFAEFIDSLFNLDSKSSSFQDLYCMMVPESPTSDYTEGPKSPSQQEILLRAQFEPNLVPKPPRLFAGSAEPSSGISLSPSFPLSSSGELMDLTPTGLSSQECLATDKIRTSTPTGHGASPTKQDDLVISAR

**Q.** Which inhibition does the source give for `COc1ccccc1-c1ccc(-c2cn(C(=O)N3CCCCC3Cc3ccccc3)nn2)cc1` (stereo not drawn) here?
**A.** Its inhibition is 40%.

**Q.** With `O=C(N1CCCCC1Cc1ccccc1)n1cc(-c2ccc(OC(F)(F)F)cc2)nn1` (stereo not drawn) as the compound, how does the inhibition read?
**A.** Its inhibition is 50% (active).

**Q.** Which inhibition does the source give for `COc1ccc(-c2ccc(-c3cn(C(=O)N4CCCCC4c4ccccc4)nn3)cc2)cc1` (stereo not drawn) here?
**A.** Its inhibition is 0%.

From PubChem BioAssay AID602403 (The Scripps Research Institute Molecular Screening Center, 2012)
